This is an account of results in ChEMBL document CHEMBL1151756, “Design, synthesis, and biological evaluation of N-carboxyphenylpyrrole derivatives as potent HIV fusion inhibitors targeting gp41” (J Med Chem, 2008).

Each structure is given as a SMILES string. Calls of active or inactive are those of the source. The rule behind the calls is not given here. Where only a bound is given, the exact number is not on record here.

For one data set, the system named is MT2. Put plainly: Cytotoxicity against human MT2 cells after 4 days by XTT assay. It counts as cell-based. The settings on record: mt2, 96 h. Put shortly: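 XTT assay: MT-2 cells (5 × 10⁵/mL) incubated with compound at graded concentrations at 37 °C for 4 days. XTT (1 mg/mL) containing 0.02 μM PMS then added, and A450 read after 4 h. CC50 calculated.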
On the technique in general: Tetrazolium dyes change colour on reduction, which living cells bring about.

A short description of data set [1]: Inhibition of HIV1 3B gp41 six-helix bundle formation after 30 mins by sandwich ELISA. A general note: ELISA stands for enzyme-linked immunosorbent assay.
A short description of data set [2]: Selectivity index, ratio of CC50 for human MT2 cells to EC50 for HIV1 3B. Particulars: read-out: Ratio CC50/EC50. The class given is toxicity, cell-based.
Data set [3] relates to Human immunodeficiency virus 1. The experiment in a line: Antiviral activity against HIV1 3B in human MT2 cells assessed as inhibition of p24 antigen level after 4 days by ELISA. The class given is functional, organism-based. Particulars: Human immunodeficiency virus 1, 3B, MT2, 96 h. Put shortly: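 Medium then replaced without compound. Day 4 post-infection, supernatants lysed with 5% Triton X-100; p24 measured by sandwich ELISA with HIVIG capture, anti-p24 mAb, TMB, A450, and a recombinant p24 standard curve. Triplicates; EC50 calculated from percent inhibition.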

The subject of data set [4] is Human immunodeficiency virus 1. The experiment in a line: Antiviral activity against HIV1 3B in human MT2 cells assessed as reduction of virus-induced cytopathogenicity. It counts as functional, organism-based. A general note: Cytopathic effects are the visible damage that an infection or toxin causes in cultured cells.

By CC50 is commonly meant the concentration at which the toxic effect on the cells reaches its halfway point. Low values mean harm at low concentration, high ones better tolerance by the cells. A word on the IC50: it is the midpoint of a concentration-inhibition curve. Higher therefore signals weaker potency in that assay. As a reminder, the EC50 is the concentration that produces a half-maximal response. In the data set on MT2, `O=C1CSC(=S)N1c1cccc(C(F)(F)F)c1` had a CC50 of 85.4 µM. Moreover, the IC50 in data set [1] is greater than 1000 µM. Moreover, in data set [2], the selectivity ratio came to 0.74. In addition, the EC50 in data set [3] came out at 116 µM.

For `O=C(O)c1cccc(-c2noc(C(F)(F)F)n2)c1`, the CC50 with MT2 is greater than 400 µM. The compound further came in with a half-maximal inhibitory concentration (IC50) in data set [1] greater than 1000 µM. The EC50 in data set [3] is greater than 400 µM.

For the compound `Cc1ccc(C)n1-c1ccc(O)c(C(=O)O)c1`, the CC50 with MT2 was 133 µM. In addition, the result in data set [4] was Active. For the same compound, the IC50 in data set [1] turned out to be 37.4 µM. Also, the concentration giving a half-maximal response (EC50) in data set [3] is 0.69 µM.

`O=C(O)c1ccc(N2C(=O)CSC2=S)cc1`: it took 143 µM to reach half-maximal cytotoxicity in the data set on MT2 (CC50). In data set [1], this compound had a half-inhibitory concentration (IC50) greater than 1000 µM. Also, in data set [2], the selectivity ratio is 0.56. Besides, the EC50 in data set [3] worked out at 258 µM.

Take `O=C1CSC(=S)N1c1ccc(O)cc1`: the CC50 with MT2 is 84.9 µM. The compound further had an IC50 in data set [1] greater than 1000 µM. For the same compound, the selectivity ratio in data set [2] stood at 2.38. The EC50 in data set [3] turned out to be 35.7 µM.

In the data set on MT2, `COC(=O)c1ccc(-c2noc(CSC#N)n2)cc1` displayed a CC50 of 43.7 µM. Besides, the IC50 in data set [1] was found to be 171 µM. Besides, the selectivity ratio in data set [2] amounted to 3.99. For the same compound, the EC50 in data set [3] turned out to be 11 µM.

On to `Cc1ccc(C)n1-c1ccc(CC(=O)O)cc1`, for which it took 204 µM to reach half-maximal cytotoxicity in the data set with MT2 (CC50). Moreover, the IC50 in data set [1] worked out at 225 µM. In data set [2], the selectivity ratio is 97.1. Further, the EC50 in data set [3] was 2.1 µM.

The compound `O=C(O)c1cccc(-c2noc(CCl)n2)c1` registered a CC50 in the data set with MT2 of 64.9 µM. In data set [1], this compound gave an IC50 of 346 µM. The selectivity ratio in data set [2] is 1.12. Besides, the EC50 in data set [3] was 57.7 µM.

For the compound `O=C(O)Cc1ccc(-n2cccc2)cc1`, in data set [3], the EC50 is 371 µM.

In the data set on MT2, `Cc1ccc(C)n1-c1cccc(C(=O)O)c1` had a CC50 of 88.4 µM. Also, the half-inhibitory concentration (IC50) in data set [1] worked out at 42.2 µM. In data set [2], the selectivity ratio was 7.49. Besides, in data set [3], the EC50 was determined as 11.8 µM.

In the data set with MT2, `COc1ccc(N2C(=O)CSC2=S)cc1` returned a CC50 of 89.6 µM. Besides, the IC50 in data set [1] was greater than 1000 µM. The selectivity ratio in data set [2] is 1.41. Further, the concentration giving a half-maximal response (EC50) in data set [3] was determined as 63.4 µM.

For the compound `c1cc(-c2nnn[nH]2)cc(-n2cccc2)c1`, the CC50 in the data set with MT2 is 436 µM. The same compound returned an IC50 in data set [1] of 226 µM. In addition, the selectivity ratio in data set [2] was 10.6. The EC50 in data set [3] was determined as 41 µM.

For the compound `O=C(O)c1ccc(-c2noc(CCl)n2)cc1`, in the data set on MT2, the CC50 amounted to 64 µM. The IC50 in data set [1] is greater than 420 µM. Moreover, the selectivity ratio in data set [2] turned out to be 16.4. The EC50 in data set [3] was determined as 3.91 µM.

`O=C(O)c1cccc(N2C(=O)CSC2=S)c1` returned a CC50 in the data set on MT2 of 165 µM. The compound also yielded a half-inhibitory concentration (IC50) in data set [1] greater than 1000 µM. Besides, the selectivity ratio in data set [2] worked out at 0.81. Further, the EC50 in data set [3] was found to be 204 µM.

`N#CSCc1nc(-c2ccc(C(=O)O)cc2)no1` returned a cytotoxic concentration (CC50) with MT2 of 383 µM. The compound also had an IC50 in data set [1] of 178 µM. Moreover, in data set [2], the selectivity ratio was found to be 5.64. Moreover, the 50% effective concentration (EC50) in data set [3] was determined as 68 µM.

Consider `O=C(O)c1ccc(-c2noc(C(F)(F)F)n2)cc1`, for which the CC50 in the data set with MT2 worked out at 82.2 µM. Besides, the IC50 in data set [1] was 224 µM. Moreover, the selectivity ratio in data set [2] was determined as 26.9. For the same compound, the EC50 in data set [3] worked out at 3.06 µM.

`O=C(O)c1cc(N2C(=O)CSC2=S)ccc1Cl` registered a cytotoxic concentration (CC50) in the data set on MT2 of 155 µM. The compound further gave a half-inhibitory concentration (IC50) in data set [1] greater than 1000 µM. For the same compound, the selectivity ratio in data set [2] came out at 0.87. Also, in data set [3], the EC50 amounted to 179 µM.

Regarding `O=C(O)c1cccc(-n2cccc2)c1`, half-maximal cytotoxicity with MT2 (CC50) was put at 302 µM. Half-maximal inhibition in data set [1] (IC50) required 211 µM. Further, in data set [2], the selectivity ratio was found to be 6.74. In data set [3], the EC50 is 44.8 µM.

In the data set with MT2, `O=C(O)c1ccc(N2C(=O)C=CC2=O)cc1` returned a CC50 greater than 400 µM. The compound further showed an IC50 in data set [1] greater than 1000 µM. In addition, the selectivity ratio in data set [2] was greater than 1.95. The concentration giving a half-maximal response (EC50) in data set [3] worked out at 205 µM.

Compound `Nc1nnc(-c2ccc(C(=O)O)cc2)s1` showed a CC50 in the data set with MT2 greater than 400 µM. Besides, in data set [1], the half-maximal inhibitory concentration (IC50) is greater than 1000 µM. Also, the EC50 in data set [3] was greater than 400 µM.

For the compound `Cc1ccc(C)n1-c1ccc(Cl)c(C(=O)O)c1`, in the data set on MT2, the CC50 was found to be 211 µM. This compound yielded an IC50 in data set [1] of 78.7 µM. Moreover, the selectivity ratio in data set [2] was 139. Further, the EC50 in data set [3] was found to be 1.52 µM.

As to `COC(=O)c1ccc(-n2cccc2)cc1O`, the CC50 in the data set on MT2 came out at 379 µM. The selectivity ratio in data set [2] was 10.7. The EC50 in data set [3] came to 35.4 µM.

For `COC(=O)c1ccc(-n2c(C)ccc2C)cc1O`, the CC50 in the data set on MT2 stood at 88.9 µM. This compound gave an IC50 in data set [1] of 287 µM. Also, the selectivity ratio in data set [2] amounted to 1.5. The EC50 in data set [3] amounted to 59.1 µM.

In data set [1], `O=C(O)c1cc(-n2cccc2)ccc1O` returned a half-inhibitory concentration (IC50) of 48.7 µM. In addition, in data set [3], the EC50 was found to be 9.66 µM.

In the data set on MT2, `O=C(O)c1cc(N2C(=O)CSC2=S)ccc1O` came in with a CC50 of 152 µM. In data set [1], the IC50 was greater than 1000 µM. Also, the selectivity ratio in data set [2] was 0.92. Besides, the EC50 in data set [3] is 166 µM.

Consider `O=C(O)c1ccc(Cn2cccc2)cc1`, for which the IC50 in data set [1] came to 157 µM. For the same compound, the EC50 in data set [3] stood at 63.9 µM.

`Cc1ccc(C)n1-c1cccc(-c2nnn[nH]2)c1`: the midpoint of cytotoxicity with MT2, the CC50, lay at 249 µM. In addition, inhibition in data set [1] was half-maximal at 25.6 µM (IC50). The selectivity ratio in data set [2] was found to be 32.4. Further, the EC50 in data set [3] is 7.7 µM.

With `Cc1ccc(C)n1-c1ccc(Cl)cc1C(=O)O`, the IC50 in data set [1] came out at 60.3 µM. Moreover, in data set [3], the EC50 was 8.56 µM.

`O=C(O)c1ccc(N2C(=O)C=CC2=O)cc1O`: the CC50 in the data set on MT2 was greater than 400 µM. The same compound yielded an IC50 in data set [1] greater than 1000 µM. Also, the EC50 in data set [3] is greater than 400 µM.

`COC(=O)c1ccc(N2C(=O)C=CC2=O)cc1O` displayed a CC50 in the data set with MT2 of 66.2 µM. The midpoint of inhibition in data set [1], the IC50, lay at 101 µM. The selectivity ratio in data set [2] is 1.68. Also, the EC50 in data set [3] was found to be 39.4 µM.

Turning to `O=C(O)c1ccc(-c2noc(CO)n2)cc1`, the CC50 in the data set with MT2 is 455 µM. Also, the concentration for half-maximal inhibition (IC50) in data set [1] turned out to be 26.4 µM. In addition, the selectivity ratio in data set [2] is 2.98. In data set [3], the EC50 turned out to be 153 µM.

On to `O=C(O)c1ccc(-c2noc(CBr)n2)cc1`, for which half-maximal cytotoxicity in the data set with MT2 (CC50) was put at 81.9 µM. The same compound showed a half-maximal inhibitory concentration (IC50) in data set [1] greater than 353 µM. In addition, in data set [2], the selectivity ratio is 0.64. In addition, the EC50 in data set [3] was 127 µM.

`O=C(O)c1ccc(-n2cccc2)cc1`: in data set [1], the IC50 is 129 µM. The EC50 in data set [3] was determined as 69.2 µM.

`COC(=O)c1ccc(-c2noc(CBr)n2)cc1` registered a CC50 with MT2 of 32.7 µM. This compound also gave an IC50 in data set [1] greater than 337 µM. In addition, in data set [2], the selectivity ratio came to 0.37. Besides, in data set [3], the EC50 was determined as 88 µM.

`Cc1ccc(C)n1-c1ccc(C(=O)O)cc1` registered a CC50 in the data set on MT2 of 136 µM. Moreover, the IC50 in data set [1] was found to be 189 µM. The selectivity ratio in data set [2] is 0.78. For the same compound, the EC50 in data set [3] turned out to be 174 µM.

In turn, `COC(=O)c1ccc(-c2noc(CCl)n2)cc1` registered a CC50 in the data set with MT2 of 14.2 µM. The IC50 in data set [1] is greater than 395 µM. In addition, the selectivity ratio in data set [2] amounted to 0.34. For the same compound, the EC50 in data set [3] stood at 41.4 µM.

The compound `O=C(O)c1ccc(-n2cccc2)cc1O` gave a CC50 in the data set on MT2 of 443 µM. In data set [1], this compound returned an IC50 of 70.8 µM. Also, the selectivity ratio in data set [2] was 5.42. For the same compound, the EC50 in data set [3] was determined as 81.7 µM.

In the data set with MT2, `Cc1ccc(C)n1-c1ccc(S(N)(=O)=O)cc1` showed a CC50 of 117 µM. In data set [1], this compound returned an IC50 of 182 µM. The selectivity ratio in data set [2] was 1.18. Moreover, the EC50 in data set [3] was 99.1 µM.

In turn, `CCOC(=O)c1ccc(-c2noc(CO)n2)cc1` gave a 50% cytotoxic concentration (CC50) in the data set on MT2 of 385 µM. The same compound came in with an IC50 in data set [1] of 178 µM. Moreover, the selectivity ratio in data set [2] turned out to be 1.03. In addition, in data set [3], the 50% effective concentration (EC50) worked out at 373 µM.

`O=C(O)c1cc(-n2cccc2)ccc1Cl` registered a CC50 in the data set with MT2 of 336 µM. The IC50 in data set [1] amounted to 58.7 µM.
